Screens: PubChem BioAssay, several laboratories
bCat nuc transl: modulators of beta-catenin nuclear translocation | 0.3% of 190,000 active | nuclear translocation activity, % at 5 µM | HeLa beta-catenin nuclear translocation, immunofluorescence imaging;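 active = nuclear translocation activity above 50% at 5 µM, with a well cell count of 50 or more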;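 also: per-cell ratio of nuclear to cytoplasmic median beta-catenin stain intensity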
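Signal – beta-catenin immunofluorescence imaging with DAPI · Test system – human HeLa cell line · Dosing – 5 µM primary single dose, 0.1% DMSO, 0.02–20 µM confirmation series · Measure – % activation, nuclear-to-cytoplasmic median beta-catenin signal ratio per cell · Incubation – 24 h compound exposure at 37°C, 5% CO2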
NPY-Y2 PAM-ag: human NPY-Y2 potentiation or agonism, primary screen; 0.45% of 220,000 active; cells expressing NPY-Y2, potentiator/agonist read-out; activation, % at 3.6 µM; AID 1359; in the data active = activation above about 27%;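 also: cells stimulated with NPY near EC25 plus isoproterenol at EC100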
Target sequence (P49146 whole entry, looked up): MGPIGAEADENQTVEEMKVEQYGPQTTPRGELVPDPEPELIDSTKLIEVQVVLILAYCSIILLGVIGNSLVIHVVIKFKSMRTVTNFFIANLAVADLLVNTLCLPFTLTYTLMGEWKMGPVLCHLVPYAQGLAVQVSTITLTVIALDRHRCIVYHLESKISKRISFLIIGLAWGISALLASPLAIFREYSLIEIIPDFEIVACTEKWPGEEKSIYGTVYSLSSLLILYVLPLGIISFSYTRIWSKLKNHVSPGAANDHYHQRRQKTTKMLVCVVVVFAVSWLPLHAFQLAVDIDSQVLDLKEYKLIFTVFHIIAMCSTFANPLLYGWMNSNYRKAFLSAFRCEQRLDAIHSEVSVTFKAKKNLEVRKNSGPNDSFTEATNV
NPY-Y1 antag: blocks the human neuropeptide Y Y1 receptor; HEK293-CNG Y1 cells, membrane potential fluorescence; NPY at EC95, then isoproterenol; inhibition, % at 3.6 µM; 1% of 200,000 active; P25929; AID 1040;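 active = inhibition above the campaign mean inhibition of all tested compounds plus 3 SD, cut at about 20% in these data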
Target sequence (P25929 whole entry, looked up): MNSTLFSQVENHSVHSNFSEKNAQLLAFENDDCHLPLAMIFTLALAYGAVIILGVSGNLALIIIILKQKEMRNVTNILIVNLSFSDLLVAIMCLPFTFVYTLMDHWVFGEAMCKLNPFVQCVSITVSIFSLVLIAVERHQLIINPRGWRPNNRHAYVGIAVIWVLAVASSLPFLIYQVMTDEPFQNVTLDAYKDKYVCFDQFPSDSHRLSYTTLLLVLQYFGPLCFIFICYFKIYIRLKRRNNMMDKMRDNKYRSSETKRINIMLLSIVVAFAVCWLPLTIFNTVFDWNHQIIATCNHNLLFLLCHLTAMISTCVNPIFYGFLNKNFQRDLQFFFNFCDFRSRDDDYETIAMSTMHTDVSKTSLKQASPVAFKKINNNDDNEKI
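System: HEK293 cells with Y1 receptor plus CNG channel / Probe or stimulus: NPY 25 nM then isoproterenol 1 µM plus Ro 20-1724 25 µM / Compound: one concentration, 3.6 µM, in 0.4% DMSO / Schedule: compound incubation 1 h at room temperature, readout 45 min post-stimulation / Measured by: membrane potential fluorescence / Read-out: % inhibition of NPY effect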
NPY-Y1 PAM-ag: potentiates or activates human NPY-Y1 receptor. 0.37% of 220,000 active. NPY-Y1 expressing cells, potentiator/agonist activation. AID 1304. activation, % at 3.6 µM; in the data active = activation above about 33%, passing the limit was not always enough;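 also: cells stimulated with NPY at EC10 then isoproterenol at EC100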
MT stabilize HCS: microtubule stabilization, imaging screen | HeLa tubulin immunostaining HCS, 24 h; share of cells brighter than vehicle mean+2SD | % tubulin-high responders, % at 10 µM | 0.83% of 200,000 active;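 active = plate Z-score above 3 for both tubulin-high and condensed-nucleus cell shares, with cell loss under 80%, at 10 µM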;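 also: anti alpha tubulin signal scored within the nucleus-defined area of each cell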
NPY-Y2 antag: NPY-Y2 (human) receptor antagonism | P49146 | NPY-Y2 expressing cells, antagonist mode | inhibition, % at 2.7 µM | 0.99% of 140,000 active | AID 793
NPY-Y1 ant conf: human NPY-Y1 antagonism, confirmation | shares compounds with NPY-Y1 antag | HEK293-CNG NPY-Y1, membrane potential fluorescence, cAMP; NPY challenge against isoproterenol-raised cAMP | 21% of 1,200 active | inhibition, % at 3.6 µM | AID 1254; in the data active = inhibition above about 20%
NPY-Y2 antag ct: human NPY-Y2 antagonism in NPY-Y1 counter-screen | shares compounds with NPY-Y1 antag | inhibition, % at 3.6 µM | HEK293 NPY-Y2 CNG membrane potential fluorescence; cells given NPY, then isoproterenol | AID 1255 | 28% of 1,200 active
Of the large screens only hits and unclear results are named; the others gave an inactive call (follow-up assays come after a bar, where shown). Compounds with a hit are over-represented: about 2.6% of the library has one in this group of screens. Rule as the data show it, unless noted: active = inhibition above about 17%; inactive = the rest.

O=S(=O)(c1cccc(NC(=S)N2CCN(c3ccc(F)cc3)CC2)c1)C(F)F	none
CN(C)c1cc(NC(=O)CNC(C)(C)CC(C)(C)C)c2ccccc2n1	NPY-Y1 antag 28 (no result: NPY-Y2 antag) | NPY-Y1 ant conf 23 | NPY-Y2 antag ct 42
Nc1nc(CN2CCN(c3ccccc3)CC2)nc(N2CCCc3ccccc32)n1	NPY-Y1 antag 22 | NPY-Y1 ant conf inactive | NPY-Y2 antag ct inactive
COc1ccc(-c2ccc(C(=O)O)c(=O)[nH]2)cc1	none (no result: NPY-Y2 antag)
O=C(O)c1cc2c([nH]c1=O)CCCC2	none (no result: bCat nuc transl)
CCc1ccc(CNCc2ccc(OCC(O)CN(C)Cc3ccccc3)cc2)nc1 (centres undefined)	NPY-Y1 antag 26 (no result: NPY-Y2 antag) | NPY-Y1 ant conf inactive | NPY-Y2 antag ct 27
O=C(O)/C=C/c1ccc(-n2ccnc2)cc1	none (no result: NPY-Y1 antag, MT stabilize HCS, NPY-Y2 antag)
COc1ccccc1-c1cc(C(F)(F)F)nc(S(=O)(=O)CCCC(=O)N2CCCCC2C)n1 (centres undefined)	NPY-Y1 antag 25 | NPY-Y1 ant conf inactive | NPY-Y2 antag ct 44
CC(C)NC(=O)NC(=O)COc1cccc2c1OC(C)(C)C2	none
O=C(CSc1ccc(Cl)cc1)N1CCN(c2ncc(C(F)(F)F)cc2Cl)CC1	NPY-Y1 antag 24 | NPY-Y1 ant conf inactive | NPY-Y2 antag ct inactive
Cc1ccccc1N1CCN(C(=O)CCN2C(=O)c3ccccc3C2=O)CC1	none (no result: bCat nuc transl)
O=C(NC1CCCCCC1)c1cc(-c2ccccn2)nc2ccccc12	NPY-Y1 antag 24 (no result: NPY-Y2 antag) | NPY-Y1 ant conf 25 | NPY-Y2 antag ct 18
Cc1ccc(CNc2oc(-c3ccco3)nc2C#N)cc1	none
Cc1ccc(-c2ccc(C(=O)O)[nH]2)cc1	NPY-Y1 antag 28 | NPY-Y1 ant conf inactive | NPY-Y2 antag ct inactive
Cc1cc(Nc2ccc(Cl)cc2)n(-c2ccccc2)n1	none
CS(=O)(=O)c1nc(-c2ccco2)cc(C(F)(F)F)n1	NPY-Y1 antag 24 | NPY-Y1 ant conf inactive | NPY-Y2 antag ct 46
O=C(CSc1nnc(NC(=O)c2ccccc2F)s1)Nc1ccccc1F	none (no result: NPY-Y2 antag)
CC(NC(=S)NCCc1ccccc1)C(c1cccs1)N1CCN(C)CC1 (centres undefined)	none
COc1ccc(/C(N)=N/OC(=O)CSc2ccc(C)cc2)cc1OC	NPY-Y1 antag 21 (no result: bCat nuc transl) | NPY-Y1 ant conf inactive | NPY-Y2 antag ct inactive
O=C(O)CSc1c[nH]c2ccccc12	none
Cc1cccc(N2CCN(C(=O)c3ccc4nc[nH]c4c3)CC2)c1C	none
OC1CCN(Cc2cccc(Oc3ccccc3)c2)CC1	none
CCOC(=O)c1sc(-c2ccc(Cl)cc2Cl)nc1O	none (no result: NPY-Y1 antag, MT stabilize HCS, NPY-Y2 antag)
Cc1ccc(NC(=S)N/N=C/c2ccc(OCCC(C)C)cc2)c(C)c1	NPY-Y1 antag 21 | NPY-Y1 ant conf inactive | NPY-Y2 antag ct inactive
COc1ccc(CC2(CO)CCN(CC3=CC[C@H]4C[C@@H]3C4(C)C)CC2)cc1	NPY-Y1 antag 22 (no result: NPY-Y2 antag) | NPY-Y1 ant conf inactive | NPY-Y2 antag ct inactive
CC(C)NC(=O)CSc1nc2ccccc2n1-c1ccccc1	none
COCC(=O)Nc1ccccc1C#N	NPY-Y1 antag 21 | NPY-Y1 ant conf inactive | NPY-Y2 antag ct inactive
CC1CCCN(Cc2cccc(Oc3ccccc3)c2)C1 (centres undefined)	NPY-Y1 antag 25 | NPY-Y1 ant conf inactive | NPY-Y2 antag ct inactive
CN(C)/C=C/C(=O)c1nnn(C2CCCCC2)c1NC1CCCCC1	NPY-Y1 antag 22 | NPY-Y1 ant conf inactive | NPY-Y2 antag ct inactive
C1=C(c2ccccc2)Nc2ccccc2N=C1c1ccccc1	NPY-Y1 antag 25 | NPY-Y1 ant conf inactive | NPY-Y2 antag ct inactive
Cc1cccc(C)c1NC(=O)c1c(C)nn(-c2ccccc2)c1Cl	NPY-Y1 antag 32 | NPY-Y1 ant conf inactive | NPY-Y2 antag ct inactive
CN1CCN(c2nc(-c3cccnc3)nc3scc(-c4ccccc4)c23)CC1	NPY-Y1 antag 28 (no result: NPY-Y2 antag) | NPY-Y1 ant conf inactive | NPY-Y2 antag ct inactive
COc1ccc(NC(=O)CC2C(=O)N(C)C(=S)N2Cc2ccc3c(c2)OCO3)cc1 (centres undefined)	none
Cc1ccc(-c2cc(C(=O)Nc3cc(C)on3)c3ccccc3n2)cc1	none
COC(=O)c1ccc(OCC(=O)c2cccc(OC)c2)cc1	none
C=CCNc1nc(C)c(C(C)=O)cc1C#N	none
CN(C)CCN(C)Cc1ccccc1Sc1cccc2ccccc12	none
COc1ccc(CC2(CO)CCN(Cc3ccncc3)CC2)cc1	none (no result: NPY-Y2 antag)
CCOC(=O)c1c(NC(=O)CN2C(=O)NC3(CCCCC3C)C2=O)sc(C)c1C (centres undefined)	none
COc1ccccc1NC(=O)N(Cc1ccco1)Cc1cc2cccc(C)c2[nH]c1=O	none
CCOC(=O)/C(=N\Nc1cc(Cl)ccc1Cl)N1CCN(CC)CC1	none
NC(=NCCc1c[nH]c2ccccc12)NC(=O)c1ccc(F)cc1	none (no result: NPY-Y1 antag, MT stabilize HCS, NPY-Y2 antag)
Cc1cc(C)c(S(=O)(=O)Nc2ccc3c4c(cccc24)CC3)c(C)c1	NPY-Y1 antag 23 | NPY-Y1 ant conf inactive | NPY-Y2 antag ct 37
COc1ccc2c(c1)C(C)=CC(C)(C)N2S(=O)(=O)c1ccc(Br)cc1	bCat nuc transl 76, NPY-Y1 antag 55 (no result: NPY-Y2 antag) | NPY-Y1 ant conf 27 | NPY-Y2 antag ct 22
CCOc1ccc(-c2cc(CCCC(=O)Nc3cccc(OC)c3)no2)cc1	bCat nuc transl 100, NPY-Y1 antag 21, MT stabilize HCS 23 | NPY-Y1 ant conf inactive | NPY-Y2 antag ct 21
CC1Sc2ccccc2N(CC(=O)N(C(C)C)C(C)C)C1=O (centres undefined)	none
COc1ccc2nc(SC(C(=O)c3ccccc3)c3ccccc3)nc(C)c2c1 (centres undefined)	NPY-Y1 antag 40 | NPY-Y1 ant conf 27 | NPY-Y2 antag ct 35
Cc1oc2c(c1C(=O)c1ccc(Cl)cc1)C(=O)C(=O)c1ccccc1-2	NPY-Y1 antag 26 | NPY-Y1 ant conf inactive | NPY-Y2 antag ct inactive
CC(C)c1ccc(O)c(N)c1	none (no result: bCat nuc transl)
C/C(=N\Nc1c([N+](=O)[O-])c(C)nn1C)c1ccc(F)cc1F	none (no result: MT stabilize HCS, NPY-Y2 antag)
O=C(O)c1ccc(N(c2ccccc2)c2ccccc2)cc1	NPY-Y1 antag 27 | NPY-Y1 ant conf 21 | NPY-Y2 antag ct inactive
CCOC(=O)N1CCN(C(=O)c2ccc3c(=O)n(Cc4ccccc4OC)c(=S)[nH]c3c2)CC1	NPY-Y1 antag 22 | NPY-Y1 ant conf inactive | NPY-Y2 antag ct inactive
O=c1cc(-c2ccc(O)c(O)c2)oc2cc(O)c(C3OC(CO)C(O)C(O)C3O)c(O)c12 (centres undefined)	none (no result: NPY-Y2 antag)
